Laboratory results taken from PubChem BioAssay.
Results filed as inconclusive are left out.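 How the source made its calls, unless noted: active means inhibition over a set limit, the all-compound mean plus 3 SD, in both replicate runs; inconclusive means over that limit in just one replicate run; inactive means at or under that limit in both runs.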

How the values were obtained:
[1] = OD615 S. cerevisiae growth inhibition, permissive medium, pilot counter-assay, permissive growth control for S. cerevisiae lifespan shortening project (AID 705;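 active means growth inhibition above 25% in both replicates, a cutoff set 3 SD above the mean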); conditions: OD615, 24 h, at 10 µM, active compounds read high
Outline: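 Timing: 24 h exposure, 30 °C / Material: Saccharomyces cerevisiae strain carrying genetically modified DeaD replicative-lifespan system / Signal: OD at 615 nm / Compound: 10 µM single dose, 0.25% DMSO / Medium: SC raffinose/galactose permissive medium / Evaluation: reduction in yeast growth (OD615)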

[2] = Restrictive medium S. cerevisiae growth inhibition, OD615, pilot screen of yeast lifespan reduction project, restrictive growth control (AID 706;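 active means growth inhibition above a set limit, 3 SD over mean compound inhibition, in both replicates, cut at about 43% in these data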;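 further: modified DeaD lifespan yeast strain shifted to restrictive glucose medium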); conditions: OD615, 48 h, at 10 µM, active compounds read high
Outline: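 System: Engineered S. cerevisiae DeaD strain | Detection: OD615 | Buffer or medium: CSMM-D glucose medium | Doses: 10 µM compound, 0.25% DMSO | Timing: 4 h pre-growth plus 48 h compound exposure, 30 °C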

[3] = viability gain of MRP-1-high H69AR cells under doxorubicin, pilot screen, MRP-1 activator project, CellTiter-Glo, duplicate (AID 807;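 active means viability increase at or above a cutoff of the median across tested compounds plus 3 SD, cut at about 8.5% in these data, passing the limit was not always enough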;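 further: compound pretreatment 18-22 h then 72 h combined with doxorubicin; 0% = doxorubicin alone and 100% = vehicle without doxorubicin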); conditions: H69AR viability with doxorubicin, CellTiter-Glo luminescence; at 10 µM; active compounds read high
[4] = growth suppression of beta-catenin knockout HCT116, pilot screen, human colon tumor cells (AID 823;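 active means cell viability at or below a set limit in both duplicate runs, the limit being the all-compound median minus 4 SD, cut at about 23% in these data, passing the limit was not always enough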;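 further: 0% = wells killed by 20 µM Hyamine and 100% = untreated DMSO cell wells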); conditions: CellTiter-Glo, 60 h, at 10 µM, active compounds read low
[5] = growth suppression of PTEN-deleted HCT116, pilot screen, cell-based, HCT116 clonal line, CellTiter-Glo (AID 824;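 active means viability at or below 27.92% in each of two runs, the all-compound median minus 4 SD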;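 further: 0% = 20 µM Hyamine control and 100% = vehicle cell control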); conditions: 60 h, at 10 µM, active compounds read low
[6] = inhibitors of the yeast RAM network, pilot screen, dse1pr::URA3 reporter, 5-FOA selection (AID 869);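 further: 0% = DMSO wells with no growth and 100% = 10 µM 1-NA-PP1 with full growth; RAM network block rescues cells from 5-FOA so hits raise OD615 growth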; conditions: S. cerevisiae dse1pr::URA3 5-FOA growth, OD615, 2 d; at 10 µM; active compounds read high; strain carries analog-sensitive mutant Cbk1 kinase
[7] = RAM signaling pathway blockade in yeast – S. cerevisiae, Pdr1DBD-CYC8 efflux-inhibited sensitized strain, primary screen (AID 1298;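 active means RAM network inhibition above 8.4% in each of two replicates, 3 SD over the compound average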;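 further: 0% = DMSO untreated cells without growth and 100% = 10 µM 1-NA-PP1 full growth; higher means more yeast growth rescued from 5-FOA killing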); conditions: S. cerevisiae cbk1-as DSE1-URA3 strain, 5-FOA growth OD615, 2 d; at 50 µM; active compounds read high

Cc1cc(Nc2ccc(F)cc2C)n2nc(C)nc2n1
inactive: growth inhibition [1] -2.58% | growth inhibition [2] -5.02% | viability increase [3] -1.42% | viability [4] 101% | viability [5] 98.7% | inhibition [6] 2.01% | RAM network inhibition [7] 5.08%

COc1ccc(NC(=O)CN2CC(c3ccccc3)CC2=O)cc1OC (stereo not drawn)
inactive: growth inhibition [1] -17.9% | growth inhibition [2] -15.6% | viability increase [3] -1.08% | viability [4] 104% | viability [5] 95.1% | inhibition [6] 0.27% | RAM network inhibition [7] 2.86%

CC(C)(Oc1ccc(Cl)cc1)C(=O)N1CCN(c2ccccn2)CC1
inactive: growth inhibition [1] -7.41% | growth inhibition [2] 3.08% | viability increase [3] -2.47% | viability [4] 70.7% | viability [5] 76.1% | inhibition [6] 0.32% | RAM network inhibition [7] -1.34%

COC(=O)c1sccc1NC(=O)c1ccc(Br)o1
inactive: growth inhibition [1] 12.1% | growth inhibition [2] 11.3% | viability increase [3] -6.77% | viability [4] 78.5% | viability [5] 72.2% | inhibition [6] 2.2% | RAM network inhibition [7] 7.41%

COC(=O)C(C(=O)OC)C(C(C)C)C(C(=O)OC)C(=O)OC
inactive: growth inhibition [1] -8.23% | growth inhibition [2] -9.04% | viability increase [3] -1.49% | viability [4] 101% | viability [5] 98.2% | inhibition [6] 1.07% | RAM network inhibition [7] 3.68%

CCOC(=O)c1cccc(NC(=O)CCS(=O)(=O)c2cccc3nsnc23)c1
inactive: growth inhibition [1] -0.82% | growth inhibition [2] -22% | viability increase [3] -3.74% | viability [4] 100% | viability [5] 97% | inhibition [6] 0.99% | RAM network inhibition [7] 2.43%

Cc1ccc(-n2c(=O)[nH]cc(C(=O)Nc3ccc4c(c3)OCO4)c2=O)cc1C
inactive: growth inhibition [1] -15.8% | growth inhibition [2] -15% | viability increase [3] 0.27% | viability [4] 107% | viability [5] 94.8% | inhibition [6] 1.78% | RAM network inhibition [7] 3.26%

Cc1cc2ccccc2n1CCNC(=O)c1cccs1
inactive: growth inhibition [1] 0.02% | growth inhibition [2] 7.93% | viability increase [3] -2.29% | viability [4] 92.6% | viability [5] 91.4% | inhibition [6] 1.69% | RAM network inhibition [7] 3.36%

CC(C)C(NS(=O)(=O)c1ccc2c(c1)oc(=O)n2C)C(=O)N1CCN(c2ccccc2F)CC1 (stereo not drawn)
inactive: growth inhibition [1] -11% | growth inhibition [2] -9.9% | viability increase [3] -4.04% | viability [4] 86.9% | viability [5] 83.1% | inhibition [6] 1.75% | RAM network inhibition [7] 4.04%

Cc1noc(C)c1CSCC(=O)OCC(=O)NC1CCCCC1
inactive: growth inhibition [1] -9% | growth inhibition [2] 2.07% | viability increase [3] 0.39% | viability [4] 97.1% | viability [5] 99.3% | inhibition [6] 0.26% | RAM network inhibition [7] 2.57%

O=C(NCc1ccc2c(c1)OCO2)c1nnc(Cc2ccc(Cl)cc2)o1
inactive: growth inhibition [1] -5.43% | growth inhibition [2] 4.12% | viability increase [3] 2.05% | viability [4] 103% | viability [5] 103% | inhibition [6] 2.2% | RAM network inhibition [7] 5.48%

N#CC1=C(N)C(C#N)(C#N)C2(C(=O)Nc3ccccc32)C2CCCC=C12 (stereo not drawn)
inactive: growth inhibition [1] 5.05% | growth inhibition [2] -12.2% | viability increase [3] -4.96% | viability [4] 91.5% | viability [5] 82.6% | inhibition [6] 0.71% | RAM network inhibition [7] 0.83%

CC(C)CC(=O)Nc1ccc2oc(-c3cccnc3)nc2c1
inactive: growth inhibition [1] 2.48% | growth inhibition [2] 2.53% | viability increase [3] -1.73% | viability [4] 100% | viability [5] 94% | inhibition [6] 1.53% | RAM network inhibition [7] -0.72%

COc1ccccc1OCC(=O)Nc1ccc(S(=O)(=O)N2CCCCCC2)cc1
inactive: growth inhibition [1] -10.1% | growth inhibition [2] -4.95% | viability increase [3] 0.4% | viability [4] 83.1% | viability [5] 82.1% | inhibition [6] 2.08% | RAM network inhibition [7] 10.1%

O=C(c1ccccc1)N1CCN(c2ccc(NCc3ccc4c(c3)OCO4)cc2)CC1
inactive: growth inhibition [1] -15.1% | growth inhibition [2] -14.4% | viability increase [3] -3.84% | viability [4] 64.7% | viability [5] 75.8% | inhibition [6] 1.77% | RAM network inhibition [7] 6.1%

COc1ccc2nc(SCc3nc(N)nc(Nc4ccccc4)n3)[nH]c2c1
inactive: growth inhibition [1] -8.8% | growth inhibition [2] 15.4% | viability increase [3] 0.65% | viability [4] 67.7% | viability [5] 80.3% | inhibition [6] 0.72% | RAM network inhibition [7] 6.33%

O=C(CCN1CCN(c2ccccc2)CC1)Nc1ccc2c(c1)OCO2
inactive: growth inhibition [1] -5.71% | growth inhibition [2] 0.05% | viability increase [3] -4.06% | viability [4] 91.7% | viability [5] 92.4% | inhibition [6] 2.58% | RAM network inhibition [7] 1.28%

CCCc1nc(N)nc2c1C(=O)CC(C)(C)C2
inactive: growth inhibition [1] -15.1% | growth inhibition [2] 3.37% | viability increase [3] -1.08% | viability [4] 89.4% | viability [5] 87.6% | inhibition [6] 1.54% | RAM network inhibition [7] 0.27%

CCCCn1c(CNC(=O)C(C)(C)C)nc2ccccc21
inactive: growth inhibition [1] -11.1% | growth inhibition [2] -12% | viability increase [3] -1.15% | viability [4] 98% | viability [5] 98.9% | inhibition [6] 0.25% | RAM network inhibition [7] 5.15%

CCCCn1c(=O)n(CC(=O)Nc2ccc(C)c(Cl)c2)c(=O)c2c1ncn2Cc1ccco1
inactive: growth inhibition [1] -2.46% | growth inhibition [2] -24.8% | viability increase [3] 0.99% | viability [4] 72.2% | viability [5] 72.3% | inhibition [6] 2.23% | RAM network inhibition [7] 1.61%

COc1ccc(-c2cc(C(F)(F)F)nc(N3CCN(C)CC3)n2)cc1
inactive: growth inhibition [1] 1.48% | growth inhibition [2] -4.37% | viability increase [3] -5.32% | viability [4] 33.7% | viability [5] 42.9% | inhibition [6] 1.43% | RAM network inhibition [7] 4.04%

CCCCCCN=CC1=C(O)C(C(=O)OC)C(C)(C)CC1=O (stereo not drawn)
inactive: growth inhibition [1] -10.1% | growth inhibition [2] -3.98% | viability increase [3] 1.15% | viability [4] 95.1% | viability [5] 95.3% | inhibition [6] 0.93% | RAM network inhibition [7] 0.11%

O=C(Cc1cccs1)Nc1nnc(-c2ccncc2)s1
inactive: growth inhibition [1] -0.91% | growth inhibition [2] 3.21% | viability increase [3] 2.53% | viability [4] 108% | viability [5] 98.8% | inhibition [6] 0.38% | RAM network inhibition [7] 0.83%

N=c1sccn1CC(=O)Nc1ccccc1-c1ccccc1
inactive: growth inhibition [1] -5.55% | growth inhibition [2] -3.2% | viability increase [3] -2.08% | viability [4] 94.3% | viability [5] 95.8% | inhibition [6] 2.95% | RAM network inhibition [7] 3.6%
